This note sets out measurements from ChEMBL document CHEMBL5104204, “Synthesis and in vitro anticancer evaluation of novel flavonoid-based amide derivatives as regulators of the PI3K/AKT signal pathway for TNBC treatment” (RSC Med Chem, 2022).

The test system of assay [1] is MDA-MB-231. Put plainly: Inhibition of PI3K/AKT signalling pathway in human MDA-MB-231 cells assessed as decrease in phosphorylated PI3K level at 1 to 10 uM incubated for 48 hrs by western blot analysis. The conditions noted are these: dose 1-10 µM, DDE = dose-dependent effect. Type of assay: cell-based. A digest of the protocol:
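MDA-MB-231 treated at 1, 5 and 10 μM at 37 °C, then lysed in RIPA/PMSF for 30 min at 0 °C and cleared at 14 000 × g, 4 °C. Protein quantified by BCA; 40 μg resolved by SDS-PAGE and transferred to PVDF. Blocked in 5% skim milk, primary antibody overnight at 4 °C, secondary 2 h at room temperature, chemiluminescent imaging.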
(In general: Immunoblotting shows a protein as a band on a membrane.)

Assay [2] has as its system MDA-MB-231. In words: Induction of apoptosis in human MDA-MB-231 cells assessed as early apoptotic cells at 1.76 uM incubated for 48 hrs AnnexinV/ propidium iodide staining based flow cytometry (Rvb= 0.3%). The class given is functional. In general terms: A flow cytometer gives signals particle by particle.
The test system of assay [3] is MDA-MB-231. In words: Induction of apoptosis in human MDA-MB-231 cells assessed as late apoptotic cells at 2.2 uM incubated for 48 hrs AnnexinV/ propidium iodide staining based flow cytometry (Rvb= 0.40%). The class given is functional.
The next assay has as its system MCF7. In words: Antitumor activity against human MCF7 cells assessed as inhibit cell proliferation incubated for 72 hrs by CCK-8 assay. The class given is functional, cell-based. The conditions noted are these: MCF7, 72 h. A digest of the protocol: (§1)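 CCK8 viability readout. Culture media: HCC1937, A549, HeLa and GTL-16 in RPMI 1640; MDA-MB-231, MCF-7 and HepG2 in high-glucose DMEM; all with 10% FBS and penicillin/streptomycin, 37 °C, 5% CO2. 4×10^3–6×10^3 cells/well, 24 h, then compounds in serum-free medium, 72 h at 37 °C. 10% CCK8, 2 h, OD 450/630 nm. Five wells per group; IC50 from inhibition rate; three independent experiments, mean ± SD.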

In assay [4] the test system is MDA-MB-231. Put plainly: Inhibition of cell invasion in human MDA-MB-231 cells assessed as decrease in number of cells crossing microporous membrane at 0.88 to 3.52 uM incubated for 48 hrs by crystal violet staining based transwell invasion assay. Type of assay: functional. The conditions noted are these: dose 0.88-3.52 µM, DDE = dose-dependent effect. A digest of the protocol: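 Transwell invasion, MDA-MB-231. Cells in serum-free medium in the upper chamber with compound; complete medium below. 48 h at 37 °C. Methanol fixation 2 h, non-invaded cells swabbed off, 0.5% crystal violet 30 min. Invaded cells photographed and counted; n = 3, mean ± SD.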

The subject of assay [5] is MDA-MB-231. Put plainly: Antitumor activity against human MDA-MB-231 cells assessed as inhibit cell proliferation incubated for 72 hrs by CCK-8 assay. The class given is functional, cell-based. The note with it: MDA-MB-231, 72 h. A digest of the protocol: as §1
A general note: Tetrazolium assays rely on reduction of a dye to a coloured formazan, in cell work by metabolically active cells.

In assay [6] the test system is MDA-MB-231. Put plainly: Induction of apoptosis in human MDA-MB-231 cells assessed as early apoptotic cells at 3.52 uM incubated for 48 hrs AnnexinV/ propidium iodide staining based flow cytometry (Rvb= 0.3%). The class given is functional.
The subject of assay [7] is MDA-MB-231. In words: Induction of apoptosis in human MDA-MB-231 cells assessed as viable cells at 1.76 uM incubated for 48 hrs AnnexinV/ propidium iodide staining based flow cytometry (Rvb= 99.02%). The conditions noted are these: read-out: Activity. The class given is functional.
In assay [8] the test system is MDA-MB-231. In words: Induction of apoptosis in human MDA-MB-231 cells assessed as necrotic cells at 1.76 uM incubated for 48 hrs AnnexinV/ propidium iodide staining based flow cytometry (Rvb= 0.54%). Type of assay: functional.
The next assay relates to HepG2. In words: Antitumor activity against human HepG2 cells assessed as inhibit cell proliferation incubated for 72 hrs by CCK-8 assay. The class given is functional, cell-based. The conditions noted are these: HepG2, 72 h. In a few lines: as §1
Assay [9] relates to MDA-MB-231. In words: Induction of apoptosis in human MDA-MB-231 cells assessed as necrotic cells at 2.2 uM incubated for 48 hrs AnnexinV/ propidium iodide staining based flow cytometry (Rvb= 0.54%). Type of assay: functional.
The test system of assay [10] is MDA-MB-231. In words: Induction of apoptosis in human MDA-MB-231 cells assessed as necrotic cells at 7.04 uM incubated for 48 hrs AnnexinV/ propidium iodide staining based flow cytometry (Rvb= 0.54%). The class given is functional.
Assay [11] deals with MDA-MB-231. Put plainly: Induction of apoptosis in human MDA-MB-231 cells assessed as viable cells at 3.52 uM incubated for 48 hrs AnnexinV/ propidium iodide staining based flow cytometry (Rvb= 99.02%). The note with it: read-out: Activity. The class given is functional.
In assay [12] the test system is MDA-MB-231. Put plainly: Induction of cell cycle arrest in human MDA-MB-231 cells assessed as increase in accumulation at G0/G1 phase at 0.88 to 3.52 uM incubated for 48 hrs by flow cytometry. The conditions noted are these: dose 0.88-3.52 µM, DDE = dose-dependent effect. The class given is functional, cell-based. In a few lines:
(§2)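 Cell cycle of MDA-MB-231 after 48 h exposure: trypsinised and washed in PBS, about 1×10^6 cells/mL. Fixed overnight in pre-cooled 70% ethanol at 4 °C, then resuspended in PBS and filtered through 200-mesh nylon. Flow cytometry with 488 nm excitation gave G0/G1, S and G2/M percentages; n = 3, mean ± SD.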

Assay [13] concerns MDA-MB-231. Put plainly: Induction of apoptosis in human MDA-MB-231 cells assessed as viable cells at 7.04 uM incubated for 48 hrs AnnexinV/ propidium iodide staining based flow cytometry (Rvb= 99.02%). Type of assay: functional. The note with it: read-out: Activity.
Assay [14] concerns MDA-MB-231. Put plainly: Induction of cell cycle arrest in human MDA-MB-231 cells assessed as decrease in G2/M phase at 0.88 to 3.52 uM incubated for 48 hrs by flow cytometry. The note with it: dose 0.88-3.52 µM, DDE = dose-dependent effect. Type of assay: functional, cell-based. In a few lines: as §2
The subject of assay [15] is MDA-MB-231. In words: Induction of apoptosis in human MDA-MB-231 cells assessed as necrotic cells at 3.52 uM incubated for 48 hrs AnnexinV/ propidium iodide staining based flow cytometry (Rvb= 0.54%). The class given is functional.
For assay [16], the system named is MDA-MB-231. In words: Inhibition of colony formation in human MDA-MB-231 cells assessed as decrease in size of colony forming cells at 0.44 to 3.52 uM incubated for 48 hrs by crystal violet staining based assay. Type of assay: functional, cell-based. The conditions noted are these: dose 0.44-3.52 µM, DDE = dose-dependent effect. A digest of the protocol:
(§3)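 Colony formation, MDA-MB-231: 800 cells/well, three replicate wells per group, grown 5–7 days at 37 °C, 5% CO2 until 30–50-cell clusters formed. Drug then added for 24, 48 or 72 h. Washed with cold PBS, fixed in 4% paraformaldehyde 30 min, stained with 0.5% crystal violet, imaged, colonies counted; n = 3.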

Assay [17] deals with MDA-MB-231. In words: Inhibition of cell migration in human MDA-MB-231 cells at 0.88 uM incubated for 12 hrs by scratch wound healing assay. Type of assay: functional, cell-based.
Assay [18] deals with MDA-MB-231. In words: Inhibition of colony formation in human MDA-MB-231 cells assessed as decrease in number of colony forming cells at 0.44 to 3.52 incubated for 48 hrs by crystal violet staining based assay. The class given is functional, cell-based. The note with it: DDE = dose-dependent effect. A digest of the protocol:
as §3

Calls of active or inactive are those of the source. The calls are words filed in the database; no cut-off is given here.

One may read the IC50 as the concentration needed to halve the response being measured. In the case of `O=C(Nc1cccc(-c2oc3cc(-c4ccc(F)cc4)ccc3c(=O)c2O)c1)c1ccc(Cl)nc1`, the inhibition result with MDA-MB-231 [1], in the assay on MDA-MB-231 [4], in the assay with MDA-MB-231 [16] and in the assay with MDA-MB-231 [18] was “Dde” throughout. Also, the Activity in the assay on MDA-MB-231 [2] came to 3.88%; in the assay with MDA-MB-231 [3] it was 61.14%; with MDA-MB-231 [6] it was 15.04%; in the assay on MDA-MB-231 [8] it was 0.86%; in the assay on MDA-MB-231 [9], 1.53%; with MDA-MB-231 [10], 1.92%. Also, the Activity result was “Dde” in the assay with MDA-MB-231 [12], “Dde” in the assay with MDA-MB-231 [14] and 2.1% with MDA-MB-231 [15]. For the same compound, the 50% inhibitory concentration (IC50) in the assay with MCF7 is 2.89 µM; with MDA-MB-231 [5] it was 1.76 µM; in the assay on HepG2, 4.61 µM. Moreover, in the assay on MDA-MB-231 [7], the viability at 1.76 µM came out at 45.8%. The viability at 3.52 µM in the assay with MDA-MB-231 [11] is 12%. Also, the viability at 7.04 µM with MDA-MB-231 [13] was 5.68%. The inhibition result in the assay with MDA-MB-231 [17] was “Active”.
